Data: ChEMBL document CHEMBL1275443, “Functional diversity among metallo-beta-lactamases: characterization of the CAR-1 enzyme of Erwinia carotovora” (2008)
In brackets after ≈: the same amount, converted by molar mass.

What was measured:
Format in all cases: functional
[1] = system: Pectobacterium atrosepticum; test: Antimicrobial activity against Erwinia carotovora subsp. atroseptica DSM 30184 after 24 hrs by broth microdilution method; conditions: DSM 30184, 24 h
Procedure, shortened: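 CLSI broth microdilution in nutrient broth with an inoculum of 5 x 10^4 CFU/well. MIC was read after 24 h at 28°C under aerobic growth.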

[2] = system: Escherichia coli; test: Antimicrobial activity against Escherichia coli DH5alpha harboring plasmid pLBII carrying beta-lactamase CAR-1 gene after 24 hrs by broth microdilution method
Procedure, shortened: (§1)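 MIC by CLSI broth microdilution in Mueller-Hinton broth at 37°C. Inoculum was 5 x 10^4 CFU/well, and growth was aerobic.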

[3] = system: Escherichia coli; test: Antimicrobial activity against Escherichia coli DH5alpha harboring plasmid BC-SK after 24 hrs by broth microdilution method; procedure, shortened: as §1

| SMILES | MIC [1] [µg/mL] | MIC [2] [µg/mL] | MIC [3] [µg/mL] |
| --- | --- | --- | --- |
| CO[C@@]1(NC(=O)Cc2cccs2)C(=O)N2C(C(=O)O)=C(COC(N)=O)CS[C@@H]21 [CEFOXITIN] | 8 (≈ 18.7 µM) | 8 (≈ 18.7 µM) | 4 (≈ 9.36 µM) |
| CO/N=C(\C(=O)N[C@@H]1C(=O)N2C(C(=O)[O-])=C(C[N+]3(C)CCCC3)CS[C@H]12)c1csc(N)n1 | 2 (≈ 4.16 µM) |  |  |
| CC1(C)S[C@@H]2[C@H](NC(=O)[C@H](N)c3ccccc3)C(=O)N2[C@H]1C(=O)O [AMPICILLIN] | 0.25 (≈ 0.715 µM) | 4 (≈ 11.4 µM) | 1 (≈ 2.86 µM) |
| CC(C)(O/N=C(\C(=O)N[C@@H]1C(=O)N2C(C(=O)[O-])=C(C[n+]3ccccc3)CS[C@H]12)c1csc(N)n1)C(=O)O [CEFTAZIDIME] | 16 (≈ 29.3 µM) | 1 (≈ 1.83 µM) | 0.5 (≈ 0.915 µM) |
| C[C@@H](O)[C@H]1C(=O)N2C(C(=O)O)=C(SCCNC=N)C[C@H]12 [IMIPENEM ANHYDROUS] | 0.12 (≈ 0.401 µM) |  |  |
| CC(=O)OCC1=C(C(=O)O)N2C(=O)[C@@H](NC(=O)Cc3cccs3)[C@H]2SC1 [CEPHALOTHIN] | 1 (≈ 2.52 µM) | 64 (≈ 161 µM) | 16 (≈ 40.4 µM) |
| CC1(C)S[C@@H]2[C@H](NC(=O)[C@H](C(=O)O)c3ccsc3)C(=O)N2[C@H]1C(=O)O [TICARCILLIN] | 4 (≈ 10.4 µM) | 8 (≈ 20.8 µM) | 4 (≈ 10.4 µM) |
| CO[C@@]1(NC(=O)C(C(=O)O)c2ccsc2)C(=O)N2[C@@H](C(=O)O)C(C)(C)S[C@@H]21 (some centres undefined) [TEMOCILLIN] | 64 (≈ 154 µM) | 16 (≈ 38.6 µM) | 16 (≈ 38.6 µM) |
| CCN1CCN(C(=O)N[C@@H](C(=O)N[C@@H]2C(=O)N3[C@@H]2SC(C)(C)[C@@H]3C(=O)O)c2ccccc2)C(=O)C1=O [PIPERACILLIN] | 64 (≈ 124 µM) | 2 (≈ 3.86 µM) | 1 (≈ 1.93 µM) |
| CO/N=C(\C(=O)N[C@@H]1C(=O)N2C(C(=O)O)=C(COC(N)=O)CS[C@H]12)c1ccco1 [CEFUROXIME] | 0.5 (≈ 1.18 µM) | 256 (≈ 603 µM) | 4 (≈ 9.43 µM) |
| C[C@@H](O)[C@H]1C(=O)N2C(C(=O)O)=C(S[C@@H]3CN[C@H](C(=O)N(C)C)C3)[C@H](C)[C@H]12 [MEROPENEM] | 0.25 (≈ 0.652 µM) | 0.06 (≈ 0.156 µM) | 0.03 (≈ 0.0782 µM) |
| CO/N=C(\C(=O)N[C@@H]1C(=O)N2C(C(=O)O)=C(COC(C)=O)CS[C@H]12)c1csc(N)n1 [CEFOTAXIME] | 1 (≈ 2.2 µM) | 16 (≈ 35.1 µM) | 0.06 (≈ 0.132 µM) |
| C[C@H]1[C@H](NC(=O)/C(=N\OC(C)(C)C(=O)O)c2csc(N)n2)C(=O)N1S(=O)(=O)O [AZTREONAM] | 16 (≈ 36.7 µM) | 0.25 (≈ 0.574 µM) |  |
